Test results published in ChEMBL document CHEMBL1147607, “Side-chain length is important for shogaols in protecting neuronal cells from beta-amyloid insult” (2004).

Legend:
[1] = system: PC-12; experiment: Effective dose to protect PC12 cells from beta-Amyloid (BA) insult was determined using MTT reduction assay; assay type: functional; conditions: Rattus norvegicus, read-out: ED50 (the source's name)
Outline: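 PC12 cells in high-glucose DMEM with 10% horse serum, 5% fetal calf serum and 1% penicillin/streptomycin were plated overnight. They were then co-incubated 24 h with βA(1-42) (DMSO stock) and test compound at five concentrations, final DMSO <1%. MTT was added for 1 h at 37 °C, then lysing buffer overnight at 37 °C, and OD read at 570 nm. Viability was referenced to DMSO-only and βA-only wells. ED50 came from dose–response curves; curcumin was the positive control.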

[2] = system: IMR-32; experiment: Effective dose to protect IMR-32 cells from beta-Amyloid (BA) insult was determined using MTT reduction assay; assay type: functional; conditions: Homo sapiens, read-out: ED50 (the source's name)
Outline: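 IMR-32 human neuroblastoma cells in Minimum Essential Medium with Earle's salts and L-glutamine, 10% fetal bovine serum and 1% penicillin/streptomycin were run as in the PC12 protocol. Cells were co-exposed 24 h to βA(1-42) and test compound at five concentrations, final DMSO <1%. MTT was reduced for 1 h at 37 °C, then lysed overnight, with OD read at 570 nm. ED50 came from dose–response curves.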

Structure (SMILES) | EC50 [1] | EC50 [2]
CCCCCC/C=C/C(=O)CCc1ccc(O)c(OC)c1 | 8.6 µM | 12 µM
CCCCCCCCC/C=C/C(=O)CCc1ccc(O)c(OC)c1 | 1.8 µM | 3.3 µM
CCCCCCCC/C=C/C(=O)CCc1ccc(O)c(OC)c1 | 4.4 µM | 6.2 µM
CCCC/C=C/C(=O)CCc1ccc(O)c(OC)c1 | 29 µM | 37.4 µM
CCCCCCCCCCC/C=C/C(=O)CCc1ccc(O)c(OC)c1 | 0.2 µM | 0.5 µM
CCCCCCC/C=C/C(=O)CCc1ccc(O)c(OC)c1 | 5.9 µM | 8.8 µM
CCC/C=C/C(=O)CCc1ccc(O)c(OC)c1 | 45.9 µM | 61.2 µM
CCCCCCCCCC/C=C/C(=O)CCc1ccc(O)c(OC)c1 | 0.5 µM | 1.4 µM
COc1cc(/C=C/C(=O)CC(=O)/C=C/c2ccc(O)c(OC)c2)ccc1O [CURCUMIN] | 17.1 µM | 23.9 µM
CCCCC/C=C/C(=O)CCc1ccc(O)c(OC)c1 [SHOGAOL] | 16.3 µM | 24.2 µM
COc1cc(CCC(C)=O)ccc1O [ZINGERONE] | > 129 µM | > 129 µM
